Test: Toxicity liver stage against HepG2, at 10uM
Format: cell-based
Design: test concentration 10 uM, cell line HepG2-A16-CD81EGFP
Conditions: human, HepG2-A16-CD81EGFP cells; read-out: INHIBITION
Summary of the method: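 Uninfected HepG2-A16-CD81EGFP cells, 3 × 10^3 per well, 1536-well, plated on prespotted compound at 10 μM final, parasite-free screening media added to match infected plates; puromycin 10 μM positive, DMSO 0.5% negative; run in parallel with 48 h PbLuc assay at 37 °C, 5% CO2; viability by CellTiter-Glo luminescence, normalized to controls.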

| SMILES | cytotoxicity at 10 µM [%] |
| --- | --- |
| Cc1ccc(C2COCCN2C(=O)c2ccc(C#N)cc2)o1 (stereo unspecified) | -5.08 |
| c1cnnc(N2CCCC2CNCc2cccs2)c1 (stereo unspecified) | -9.61 |
| CCn1cc(NC(=O)C2CCN(Cc3ccccc3C#N)CC2)cn1 | 1.13 |
| Cc1cnc(CCNc2cccc(CC3CCCNC3)n2)s1 (stereo unspecified) | -3.02 |
| CC(NC(=O)CCn1cccn1)c1ccc2c(c1)OCCO2 (stereo unspecified) | -7.79 |
| c1coc(CN2CCO[C@H]3[C@H](OCC4CC4)CC[C@@H]32)c1 | 5.22 |
| Cc1ccc(CN(CCCN2CCOCC2)Cc2[nH]cnc2C)o1 | -12.9 |
| O=C(NCCCO)c1cc(-c2ccc3c(c2)CCO3)n[nH]1 | -4.24 |
| Cn1nc(C(=O)N2CCOCC2)c2c1CN(CC1CCC1)C2 | -103 |
| CC(C)(C)c1cc(C(=O)N2CCC(c3cnccn3)CC2)[nH]n1 | 0.775 |
| CC(Cn1cncn1)NC(=O)NCC(C)(C)c1ccc(F)cc1 (stereo unspecified) | 13.6 |
| O=C(NCc1ccc2c(c1)CCCO2)c1ccc(C2CCNC2)cc1 (stereo unspecified) | -11.5 |
| CCN(C)S(=O)(=O)N1CCCC(c2nc(-c3ccccc3)c[nH]2)C1 (stereo unspecified) | -8.02 |
| Cc1n[nH]cc1CNC1CCN(c2ccccc2)CC1 | -52.2 |
| O=C(c1cccnc1)N1CCc2ncnc(C3CCOC3)c2CC1 (stereo unspecified) | 4.22 |
| COCCn1cc(C(=O)N2CCCC2c2noc(C)n2)ccc1=O (stereo unspecified) | -9.8 |
| c1cnc(N2CCC3(CCN(CC4CC4)CC3)CC2)nc1 | 0.77 |
| CCN1CCN(c2ccc(C(=O)NC(C)c3ccncc3)cc2)CC1 (stereo unspecified) | -16.6 |
| O=C(C1CC1)N1CC2(CCNCC2)C1 | -0.832 |
| CS(=O)(=O)c1ccc(C(=O)N2CCCC(n3cncn3)C2)o1 (stereo unspecified) | 7.85 |
| O=C1NCCN1C1CCCN(Cc2nnc(-c3ccc(F)cc3)o2)C1 (stereo unspecified) | -7.69 |
| O=C(Nc1cccc(CNCc2ccccn2)c1)C1CCCC1 | -7.63 |
| CCCC1(CO)CCCN(C(=O)CN2CCN(CC)CC2)C1 (stereo unspecified) | 0.854 |

| SMILES | cytotoxicity at 10 µM [%] |
| --- | --- |
| CCCc1cc(CN(C)C2CCSCC2)n[nH]1 | -20.6 |
| Cn1cc(CC(CNC(=O)Nc2cccc(Cl)c2)C(N)=O)cn1 (stereo unspecified) | -15.5 |
| Cn1ccc2c(NC(=O)Cn3ncc4c(c3=O)CCCCC4)cccc21 | 3.89 |
| CCc1nc(CN2CCCC(Nc3ncnc4ccsc34)C2)no1 (stereo unspecified) | 52.2 |
| Cc1c[nH]c(CN(C)C(=O)C2CC(=O)N(Cc3ccncc3)C2)n1 (stereo unspecified) | 16.7 |
| Cn1cc(CN2CCCn3cnc(COCc4ccco4)c3C2)cn1 | 7.61 |
| O=C(c1cc(F)cc2[nH]cnc12)N1CCCCC1Cn1cccn1 (stereo unspecified) | 16.5 |
| COc1ncccc1C(=O)N1CCCC(c2cc(C)[nH]n2)C1 (stereo unspecified) | -7.49 |
| CCN1CCC2(C=C(C(=O)NC3CC3)c3ccccc32)CC1 | 6.2 |
| COCCN(C)C[C@H]1C[C@@H](CO)CN(C(=O)c2ccn(C)c(=O)c2)C1 | 2.14 |
| Cc1cc(C(=O)N(CC(C)C)CC(O)c2ccc(F)cc2)[nH]n1 (stereo unspecified) | -10.2 |
| CCN1C[C@H]2C3(CCN(C(=O)NC(C)C)CC3)CC[C@@]2(C(=O)N(C)C)C1 | -109 |
| O=C(Nc1ccccc1OC(F)(F)F)C1CCS(=O)(=O)C1 (stereo unspecified) | 10.8 |
| Cc1ccc(CNC2(Cc3cc(-c4ccc(F)cc4)on3)COC2)o1 | 8.13 |
| O=C(c1ccc(-n2cccn2)nc1)N1CCC(c2ccc(O)cc2)CC1 | 11.7 |
| CCc1nncn1CCNC(=O)N1CCN(Cc2ccccc2)CC1 | 3.84 |
| O=C(c1cccn1Cc1cccs1)N1CCSCC1 | 4.14 |
| Cc1ccc(F)cc1NC(=O)CCn1cncn1 | -0.639 |
| CC(=O)NCC(=O)N(CCc1ccccc1)C1CCOC1 (stereo unspecified) | 3.02 |
| C[C@@H]1CN(C(=O)Cn2ccc3ncccc3c2=O)C[C@H](C)O1 | -5.64 |
| COc1ncccc1CN1CCC2(CC1)CN(c1ccccn1)CCO2 | -6.6 |
| O=C1CCN(C(=O)CCc2cc(Br)cs2)CCN1 | -2.1 |
| CN(Cc1cc(C(C)(C)C)n[nH]1)C(=O)c1cn2ccsc2n1 | -12.6 |

| SMILES | cytotoxicity at 10 µM [%] |
| --- | --- |
| CSCc1noc(Cn2ccc3ccccc3c2=O)n1 | 3.63 |
| CCCS(=O)(=O)N1C[C@@H]2COC[C@@H](Cc3nc(C)no3)[C@@H]2C1 | 6.34 |
| COc1cc(Cl)ccc1C(=O)N1CCCC(c2cc(C)[nH]n2)C1 (stereo unspecified) | 72.5 |
| CCNC(=O)C1(CC2CC(c3ccccc3OC)=NO2)CCOCC1 (stereo unspecified) | -26.8 |
| Cn1ccc(C(=O)N2CCCC2c2[nH]ncc2C(N)=O)n1 (stereo unspecified) | 15.3 |
| Cc1nc(C(=O)N2CCCC2c2cnn(C)c2)ccc1C#N (stereo unspecified) | -13.4 |
| CNC(=O)CN1CCOCC2(C1)CN(C(=O)C(C)C)CCO2 (stereo unspecified) | -0.182 |
| Cn1cncc1-c1nnc([C@H]2CCN(CC(C)(C)C)C2)o1 | 2.26 |
| O=C1CC(c2cccnc2)C2(CCN(C(=O)c3ccncc3)CC2)N1 (stereo unspecified) | -6.64 |
| CC(C)N(CC(=O)Nc1cccc(C#N)c1)C1CC1 | -7.16 |
| CCc1noc(CN(C)C2CCN(c3sccc3C#N)C2=O)n1 (stereo unspecified) | 7.73 |
| Fc1cccc(N2CCCC3(CN(Cc4ccco4)CCO3)C2)c1 (stereo unspecified) | -63.5 |
| Cc1nn(C)c2nc(N3CCCCC3c3ccc(F)cc3)sc12 (stereo unspecified) | -7.88 |
| CC(=O)c1cc(C(=O)N2CCC3(CC2)Nc2ccccc2NC3=O)cs1 | 3.54 |
| Cc1cc(C(=O)NCC(C)C)c2c(C3CCCN3)noc2n1 (stereo unspecified) | 7.05 |
| CCOc1ccc(CN2CCC(c3nc(C)cc(C)n3)C2)cc1CO (stereo unspecified) | 2.75 |
| COc1ccc(C(=O)N2CC(=O)N(CC3CC3)CC(O)C2)cc1 (stereo unspecified) | 4.77 |
| O=C(c1cccc(F)c1F)N1CCn2c(nnc2C(F)(F)F)C1 | -8.22 |
| Cc1nc(CN(C)C2CCN(CCc3cnn(C)c3)C2)no1 (stereo unspecified) | 3.63 |
| CN(C)C(=O)[C@H]1C[C@@H]2CCN(C3CCOCC3)C[C@H]2O1 | -4.15 |
| COc1ccccc1C1SCC(=O)Nc2n[nH]cc21 (stereo unspecified) | -1.84 |
| NC(=O)c1c(-c2ccc(Cl)cc2Cl)csc1NC(=O)CCC(=O)O | 8.32 |
| COc1ccccc1CN(C)C(=O)CN1C(=O)OC[C@@H]1c1ccccc1 | -43.6 |

| SMILES | cytotoxicity at 10 µM [%] |
| --- | --- |
| CC(C)c1cnc(CN2C(=O)CC3(CCSC3)C2=O)o1 (stereo unspecified) | 17.2 |
| O=C(c1ccc2cccnc2n1)N(Cc1ccsc1)CC1CCCO1 (stereo unspecified) | -15.1 |
| CCN(Cc1nonc1C)C(=O)c1ccc(Br)o1 | 0.621 |
| CSCC(CCO)NC(=O)Nc1cc(C)ccc1C (stereo unspecified) | -17 |
| CCCc1cc(C(=O)N2C[C@H](O)[C@@H](N3CCCC3)C2)ccn1 | 5.92 |
| Cc1nnc2n1CC(CNc1ncnc3ccccc13)CC2 (stereo unspecified) | -40 |
| NC(=O)CC1CCN(c2cncc(OCc3ccccc3)n2)CC1 | 8.84 |
| Cn1ccc(N2CCCC(NC(=O)c3ccsc3)C2=O)n1 (stereo unspecified) | -3 |
| c1ccc(CN2CCC(NCCSc3cnn[nH]3)C2)cc1 (stereo unspecified) | 1.12 |
| Cn1nccc1C(=O)N1CCC(c2nnsc2S(C)(=O)=O)CC1 | -4.22 |
| CC(C)Oc1ccc(C(=O)N2CC[C@H](O)[C@@H](n3ccnc3)CC2)cc1 | -12.8 |
| Cn1ccnc1CN(CCO)Cc1ccc(C(F)(F)F)cc1 | -17.3 |
| CCOCC1C[C@@H]2OCCN(C(=O)c3ccc[nH]3)[C@H]2C1 (stereo partly specified) | -1.86 |
| COCCN1CCC(C(=O)N(C)Cc2c[nH]c3ccc(C)cc23)C1 (stereo unspecified) | -13.2 |
| COc1ccc(C)cc1-n1c(COC(C)C)n[nH]c1=O | 6.42 |
| Cc1ccccc1-n1ncc(C(C)N)c1C (stereo unspecified) | -8.23 |
| C[C@H]1C[C@@H]2CCN(Cc3ccccn3)C[C@H]2O1 | 5.66 |
| CCCS(=O)(=O)N1C[C@@H]2CN(Cc3ccoc3)CCO[C@@H]2C1 | -117 |
| Cn1cnc(CNC(=O)c2ccccc2-n2cc(CN)cn2)c1 | -16.9 |
| Cc1noc(C)c1CN1CCc2ncnc(-c3cccnc3)c2CC1 | -97.9 |
| O=C(CC1CC1)NCc1cn2c(n1)CN(CC1CC1)CC2 | 4.17 |
| O=C(NCC1CCC1)c1cccc(CN2CCS(=O)(=O)CC2)c1 | -7.89 |
| COc1ccc(NC(=O)C2CCOC2)c(N2CCN(C(C)=O)CC2)n1 (stereo unspecified) | -12.2 |

| SMILES | cytotoxicity at 10 µM [%] |
| --- | --- |
| CCCc1nc(NC2(COC)CCCC2)c2cnn(C)c2n1 | -1.43 |
| CCc1nc(CNc2ccc(C(=O)NCc3ccco3)cc2C)no1 | 2.4 |
| Cc1n[nH]c2ncc(CNC3CCCN(c4ncccn4)C3)cc12 (stereo unspecified) | 23.6 |
| CCC[C@H]1CN(Cc2ccc(N(C)C)nc2)C[C@@H]1NC(=O)CO | 9.23 |
| O=C(c1cccs1)N1CCN(Cc2cc(=O)c3ccccc3[nH]2)CC1 | -2.93 |
| O=C(c1ccc2nccn2c1)N(CCO)Cc1ccccc1F | 5.27 |
| Cc1cc(CN(CCO)Cc2cc(Br)ccc2F)no1 | 3.46 |
| CC(C)=CCN1CCC(c2nccn2Cc2cscn2)CC1 | -13 |
| COc1ccc(Nc2nc(N)c(C(C)=O)s2)cc1Cl | 0.833 |
| Cc1ccsc1CN(Cc1ccccn1)CC(O)CO (stereo unspecified) | 0.773 |
| CC(=O)N[C@H]1CCN2C(=O)[C@@H](Cc3c[nH]c4ccccc34)NC(=O)[C@H]12 | -0.639 |
| C=C(C)COc1cccc(C(=O)N(C)C(C)c2c(C)n[nH]c2C)c1 (stereo unspecified) | 2.8 |
| Cc1nc(C)n(CC2CCCN(CCCOc3ccc(F)cc3)C2)n1 (stereo unspecified) | -3.08 |
| COc1c(C)cnc(CSc2nnc(N)s2)c1C | 10.1 |
| Cc1ccc(C)c(C(=O)NC2CCC(N3C(=O)CCC3=O)CC2)c1 (stereo unspecified) | 3.38 |
| CC(C)(C)C(O)CN1CCN(CC(=O)NCC(F)(F)F)CC1 (stereo unspecified) | -10.2 |
| CCc1nc(CNC(=O)Nc2nc(COC)cs2)cs1 | -0.67 |
| CNC(=O)c1cc2c(nc1NCC1CC1)CCN(S(C)(=O)=O)CC2 | 5.57 |
| CC(C)N1CCC2(CC1)NC(=O)c1cc(Br)ccc1-n1nnnc12 | 9.26 |
